High-throughput results from PubChem.
KCNK3 block: human KCNK3 channel inhibition, primary screen; O14649; CHO-KCNK3 thallium flux, FluxOR fluorescence; hits give low values; B-score at 10 µM; actives 0.84% (n = 340,000);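 active = B-score under library mean minus 4 SD, starting fluorescence ratio at most library mean plus 5 SD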;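 note: more negative B-score means stronger inhibition of thallium flux through KCNK3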
Target sequence (O14649 whole entry, looked up): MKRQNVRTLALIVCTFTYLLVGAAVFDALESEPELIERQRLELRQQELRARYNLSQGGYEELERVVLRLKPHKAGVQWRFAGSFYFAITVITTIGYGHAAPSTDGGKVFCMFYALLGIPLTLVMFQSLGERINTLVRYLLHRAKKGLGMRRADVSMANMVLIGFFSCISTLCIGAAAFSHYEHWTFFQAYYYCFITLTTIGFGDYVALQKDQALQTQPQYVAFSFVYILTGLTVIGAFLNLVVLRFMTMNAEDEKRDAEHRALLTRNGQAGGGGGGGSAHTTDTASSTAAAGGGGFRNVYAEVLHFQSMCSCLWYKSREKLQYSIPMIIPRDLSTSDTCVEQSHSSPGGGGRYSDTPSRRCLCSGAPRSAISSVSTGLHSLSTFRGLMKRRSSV
hERG protect: shields human hERG channel from block by proarrhythmic agents. Q12809. CHO-hERG, FluxOR thallium flux, dofetilide IC70 present. activation (rescue from dofetilide block), less the hit threshold, % at 10 µM. actives 0.51% (n = 310,000). AID 1511;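 active = activation above the mean of controls blocked by dofetilide plus 5 SD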;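 note: thallium influx through hERG after potassium depolarization seen as dye fluorescence rise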
KCNQ1 act: potentiates or activates the human KCNQ1 potassium channel; P51787; CHO-K1 KCNQ1, thallium flux FluxOR fluorescence; hits give high values; B-score at 10 µM; actives 0.35% (n = 310,000); AID 2648;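 active = fluorescence ratio B-score, a plate-corrected score, at least three library SD, with initial intensity B-score within 5 SD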
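Medium – assay buffer, equal DMSO in all wells · Material – CHO-K1 cell line with stable KCNQ1 potassium channel expression · Signal – kinetic FluxOR thallium fluorescence, 10-s 1-Hz baseline, 110-s post-stimulus read · Compound – single concentration per compound, DMSO matched to controls · Schedule – 37 °C overnight plating, 90-min dark dye load, 20-min compound pretreatment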
KCNK9 block: blocks the human KCNK9 two-pore domain potassium channel; actives 1.2% (n = 310,000); Q9NPC2; B-score at 10 µM; HEK293 KCNK9, FluxOR thallium flux fluorescence; hits give low values;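 active = ratio B-score over 3 SD below the library mean, with starting fluorescence within 5 SD of its mean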;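 note: negative B-score means less thallium flux so channel inhibition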
KCNQ1 inh: human KCNQ1 channel inhibition. P51787. CHO-K1 KCNQ1, FluxOR thallium flux fluorescence; hits give high values. B-score at 10 µM. actives 1.3% (n = 310,000);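 active = compounds whose thallium flux B-score, printed positive for inhibition, exceeds three library SD while starting fluorescence stays within three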;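 note: channel opened by potassium depolarization with thallium stimulus after 20 min compound exposure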
KCNK9 block conf: human KCNK9 inhibitor confirmation. actives 43% (n = 4,900). inhibition, % at 10 µM. AID 492992. shares compounds with KCNK9 block. HEK293 KCNK9 cells, FluxOR thallium flux fluorescence;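 active = thallium signal inhibited by more than 5 SD of the compound-free buffer control wells, on both duplicate plates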;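 note: 0% = assay buffer control wells without compound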
Kir2-1 spec: tests whether KCNK9 modulators also affect mouse Kir2.1; shares compounds with KCNK9 block; Kir2.1 cells, FluxOR thallium flux fluorescence; actives 4% (n = 4,900); AID 492993; inhibition, % at 10 µM;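 active = thallium signal drop more than 5 SD beyond the mean of the no-compound control wells, seen in both duplicate plates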;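 note: signal is fluorescence rise after thallium addition divided by baseline fluorescence; plate controls were assay buffer only for no effect and full block by chlorpromazine control for full effect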
KCNK9 uninduced: non-induced cell nonspecific activity of KCNK9 modulators | shares compounds with KCNK9 block | AID 492997 | inhibition, % at 10 µM | actives 40% (n = 4,900) | non-induced KCNK9-HEK293, FluxOR thallium flux;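 active = thallium signal drop beyond 5 SD of the untreated control mean, on both duplicate plates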;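 note: plate controls were buffer only IC0 wells for no effect and SID17386958 at its maximal inhibitory level for full effect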
KCNK3 confirm: human KCNK3 channel inhibition, confirmation assay. shares compounds with KCNK3 block. CHO-KCNK3 thallium flux, FluxOR fluorescence; 0% buffer, 100% carvedilol maximal block. ratio percent of control, % at 10 µM. actives 99% (n = 2,400);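 active = ratio percent of control, averaged over triplicates, above buffer control mean plus 5 SD, cut at about 64% in these data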;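 note: ratio is the fluorescence rise from min to max over baseline after thallium stimulus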
KCNK3 uninduced: KCNK3 inhibitor counter-screen hit in non-induced cells | non-induced KCNK3 parental cells, FluxOR thallium flux; hits give low values | thallium flux ratio (lower = more inhibition) at 10 µM | actives 40% (n = 2,400) | shares compounds with KCNK3 block;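 active = thallium flux ratio, averaged over three wells, more than 5 SD below the buffer control mean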;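 note: host cells are CHO cells without KCNK3 induction; ratio is peak minus trough fluorescence over baseline then normalized to buffer controls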
Numbers without * were called inactive; i = inactive; / = not tested or not shown. An excerpt weighted towards active compounds, which were near 3.1% of everything screened.

SMILES	KCNK3 block	hERG protect	KCNQ1 act	KCNK9 block	KCNQ1 inh	KCNK9 block conf	Kir2-1 spec	KCNK9 uninduced	KCNK3 confirm	KCNK3 uninduced
Brc1ccc(CNc2cc3c(cc2Br)OCCO3)cc1	i	-3	i	-9.1*	i	28%*	i	42%*	103*	i
Cc1cc(C)c(C)c(S(=O)(=O)NCc2ccc(C(=O)NCC3CCCO3)cc2)c1C (centres undefined)	i	-7	i	i	i	/	/	/	/	/
COCC(C)n1c(SCc2ccc(C(=O)OC)cc2)nc2ccccc2c1=O (centres undefined)	-12*	-9	i	-16*	i	62%*	i	38%*	125*	0.14*
CNC(=O)c1ccc(NC(=O)C2CCN(c3ncnc4sc(C)c(C)c34)CC2)cc1	i	0	i	i	i	/	/	/	/	/
CCc1ccc(-c2cc(C)no2)cc1S(=O)(=O)N1CCOc2ccc(C)cc21	-11*	-8	i	-8.9*	i	48%*	i	33%*	125*	0.16*
CC1CCN(C(=O)N2c3ccccc3Sc3ccccc32)CC1	-11*	-18	i	-9.3*	11*	58%*	i	46%*	113*	0.13*
CC(NC(=O)NC1CCCCC1)C(c1cccs1)N1CCN(Cc2ccccc2)CC1 (centres undefined)	i	-10	i	i	i	/	/	/	/	/
COc1ccccc1NC(=O)c1ccc(COc2ccccc2Br)o1	-10*	-7	i	-13*	i	56%*	i	42%*	130*	0.15*
c1ccc(CN2c3ccccc3-c3nc4ccccc4n3C2c2ccccn2)cc1 (centres undefined)	-10*	-30	i	-14*	i	66%*	i	40%*	123*	i
CC(Oc1ccc(Cl)cc1)c1ccnn1S(=O)(=O)c1ccc(Cl)cc1 (centres undefined)	-13*	-12	i	-15*	i	58%*	44%*	58%*	114*	0.16*
COc1ccccc1CN1CCCC(N2CCN(c3ccccc3OC)CC2)C1 (centres undefined)	i	-12	i	i	i	/	/	/	/	/
CCOc1ccc(CCNC(=O)CSc2nn(-c3ccc(C)c(Cl)c3)c(=S)s2)cc1OCC	i	-12	i	i	i	i	i	i	/	/
COC(=O)c1ccccc1C(=O)N1CCC(CCC(=O)NC2CC2)CC1	i	-4	i	i	i	/	/	/	/	/
CCOC(=O)COc1c(OC)cc(Cl)cc1C1Nc2ccccc2C(=O)N1c1cccc(C)c1 (centres undefined)	-9.7*	-12	i	-9.1*	i	48%*	i	38%*	111*	i
CCc1cc(C(c2cccc(OC)c2)N2CCOCC2)c(NC(=O)c2ccccc2)s1 (centres undefined)	i	-14	i	i	i	/	/	/	/	/
O=C(O)/C=C/C(=O)N(Cc1ccc2c(c1)OCO2)C1CC(=O)N(CCc2ccccc2)C1=O (centres undefined)	i	-3	i	i	i	/	/	/	/	/
CCN(CC)C(=O)CC(c1ccccc1)c1ccco1 (centres undefined)	i	-11	i	i	i	/	/	/	/	/
Cc1cc(Nc2ccc(Cl)cc2)n(-c2cccc(Cl)c2)n1	-9*	-14	i	-8.2*	i	50%*	i	32%*	149*	0.15*
CNC(=O)Nc1cccc(-c2cc(-c3c(Cl)cccc3Cl)no2)c1	-17*	-9	i	-15*	i	54%*	i	44%*	122*	0.16*
Cc1ccc(O)c(C(=O)c2cnc3c(c2)COc2ccccc2-3)c1	i	-10	i	-15*	i	41%*	i	28%*	96*	i
CC(C)C1OC(c2cccc(NC(=O)c3cccs3)c2)OCC1(C)C (centres undefined)	-9.5*	-17	i	-8.5*	i	50%*	i	44%*	114*	0.16*
COCCN1Cc2cccc(C(=O)Nc3cccc(-c4nc5ccccc5[nH]4)c3)c2C1=O	-10*	-18	i	-13*	i	58%*	i	i	120*	0.15*
COc1ccc(Nc2nc(NC(C)(C)C)nc(N3CCOCC3)n2)c(OC)c1	i	-16	i	i	i	/	/	/	/	/
COc1ccccc1C(CCN(Cc1cccs1)C(C)=O)c1ccco1 (centres undefined)	-13*	-14	i	-9.3*	i	40%*	i	34%*	105*	i
Cc1cccc(N2CCN(C(=S)c3ccc(-c4ccccc4[N+](=O)[O-])o3)CC2)c1	i	-10	i	i	i	i	i	i	/	/
SMILES	KCNK3 block	hERG protect	KCNQ1 act	KCNK9 block	KCNQ1 inh	KCNK9 block conf	Kir2-1 spec	KCNK9 uninduced	KCNK3 confirm	KCNK3 uninduced
COc1ccc(-c2nsc3c(N4CCCCC4C)ncnc23)cc1 (centres undefined)	i	-8	i	i	i	/	/	/	/	/
O=C(/C=C/Nc1ccccc1Oc1ccccc1)c1ccco1	-13*	-12	i	-17*	i	47%*	i	37%*	122*	i
Cc1ccnc(NC(=O)C23CC4CC(CC(C4)C2)C3)c1	i	-3	i	i	i	i	i	i	/	/
Cn1c(SCC(=O)Nc2ccc3c(c2)OCCO3)nnc1-c1ccncc1	i	-7	i	i	i	/	/	/	/	/
O=C(O)CN1C(=O)/C(=C\c2cccc(OCc3ccc(Cl)cc3Cl)c2)SC1=S	i	-2	i	i	i	i	i	i	/	/
NC(=O)c1sc2nc(N3CCCCC3)c3c(c2c1N)CCCC3	i	-20	i	i	i	/	/	/	/	/
Cc1cc(NC(=O)/C=C/c2ccccc2Cl)n(-c2nc3ccccc3[nH]2)n1	i	-8	i	-9.1*	i	i	i	26%*	/	/
Cc1cc(C(=O)CSc2nc3ccc(Cl)cc3[nH]2)c(C)n1Cc1ccco1	-9.7*	-2	i	i	i	i	i	i	94*	i
S=C(NC1CCCCC1)N(CCc1nc2ccccc2[nH]1)C1CCCC1	-10*	-14	i	i	i	i	i	i	118*	0.13*
COc1ccc(C(=O)/C=C/NCc2ccc(C)cc2)cc1	i	-7	i	i	i	i	i	i	/	/
CC1CCc2c(sc(NC(=O)c3ccccc3C(=O)O)c2C#N)C1 (centres undefined)	i	-5	i	i	i	/	/	/	/	/
Cc1ccc(S(=O)(=O)c2c(C)cc(C)nc2Cl)cc1	i	-12	i	i	i	/	/	/	/	/
O=c1/c(=C\c2ccc(O)cc2)sc2n1C(c1ccccc1)C(c1ccccc1)=NN=2 (centres undefined)	i	-20	i	-13*	i	56%*	i	52%*	132*	0.15*
